# Beta apoptosis: beta cell apoptosis inhibition. INS-1E cytokine-induced death, ATP luminescence, 48 h; percent of positive-control rescue, neutral wells zero. protection from apoptosis, % (concentration not given with the values). 0.8% of 300,000 active;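 active = Every replicate reaches about 75%, or at least half do and their mean reaches it too, limit read from the data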;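 note: 0% = cytokine-treated negative control wells and 100% = positive control rescue; higher means more ATP so stronger rescue from cytokine killing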
# T cruzi inh: blocks replication of Trypanosoma cruzi; T. cruzi beta-gal in NIH3T3, luminescence, 90 h; inhibition, % (concentration not given with the values); 1.4% of 300,000 active; AID 1885;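 active = mean inhibition across valid replicates above about 55%, limit read from the data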;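 note: signal also drops with host cell toxicity which is not excluded here; 0% = plate median of DMSO wells and 100% = zero luminescence signal; higher percent means less beta-gal luminescence so fewer parasites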
#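 System – NIH/3T3 host cells with β-galactosidase reporter T. cruzi · Doses – single 50 nL compound addition per well in DMSO · Reagent – 5000 T. cruzi trypomastigotes/well · Medium – Low-serum DMEM with 2% FBS · Timing – ≥90 h infection period, 3 h prior cell attachment · Evaluation – parasite load inhibition, % · Technique – GalScreen luminescence, 60 min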
# Calb FLC: affects C. albicans growth with fluconazole. C. albicans CaCi-2 (fluconazole-resistant clinical isolate) + fluconazole, Alamar Blue growth, 48 h. growth inhibition, % (test concentration not listed). 0.57% of 300,000 active. AID 1979;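 active = growth inhibition above about 58% in most replicates, limit read from the data, passing the limit was not always enough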;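 note: all wells also contain fluconazole at 8 µg/ml as a sub-toxic cotreatment; 0% = median of DMSO wells and 100% = median of geldanamycin control wells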
# Mdm2-MdmX inh: inhibitors of human Mdm2/MdmX interaction; SaOS-2 split-luciferase Mdm2/MdmX complementation, luminescence; inhibition, % at 8 µM; 3% of 330,000 active;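 active = inhibition of at least 50% at 8 µM in the primary screen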
# CSC inhib: blocks cancer stem cells; cancer stem cell-like cells viability, luminescence; inhibition, % at 7.5 µM; 1.1% of 300,000 active; in the data active = inhibition above about 75%; tested in HMLE shEcad cells
# SKKanGAS inh: inhibitors of SKKanGAS S. pyogenes growth in kanamycin (SK-promoter or general growth effect); BacTiter-Glo, 6 h; 1.3% of 300,000 active; inhibition, % at 7.5 µM;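 active = mean replicate score, as percent of positive control median, at least 50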;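 note: strain carries kanamycin resistance gene driven by streptokinase promoter and grows in 40 µg/ml kanamycin; loss of luminescence reflects streptokinase promoter inhibition or plain growth inhibition; 0% = median of DMSO wells and 100% = positive control at its reference dose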
# Mdm2 MdmX conf: human Mdm2/MdmX binding inhibition, confirmed; inhibition, % at 8 µM; AID 489028; shares compounds with Mdm2-MdmX inh; luminescent assay; 55% of 10,000 active; in the data active = inhibition above about 40%
# Full FLuc ctr: inhibits full-length luciferase, flagging false Mdm2/MdmX hits; shares compounds with Mdm2-MdmX inh; inhibition, % at 8 µM; SaOS-2 full-length luciferase counterscreen, luminescence; 77% of 6,200 active;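 active = mean inhibition at 8 µM reaching about 37%, which flags the compound as non-specific, limit read from the data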;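 note: p53-null SaOS-2 cells with luciferase driven by a doxycycline-inducible promoter; compound on cells about two nights before reading with doxycycline added after day one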
# * marks the source's active call; other numbers are inactive results; ? = inconclusive; . = no result given. Rows were chosen to be rich in hits. Some 5.7% of all compounds tested hit in one or more screens of this group.
SMILES,Beta apoptosis,T cruzi inh,Calb FLC,Mdm2-MdmX inh,CSC inhib,SKKanGAS inh,Mdm2 MdmX conf,others
CN(Cc1cccc(C(F)(F)F)c1)C(=O)C1CCC(=O)N(CC2CCCCC2)C1 (stereo not given),1,13,25,22,-2,-6,.,
O=C(CSc1nnc(CNC(=O)c2ccccc2)o1)NCc1ccccc1Cl,-5,-3,2,6,-6,18,.,
Cc1ccc(NC(=O)Cc2ccc(-c3ccccc3)cc2)nc1,-18,6,-9,75*,5,25,45*,Full FLuc ctr=80*
CC(C)OCCCn1c(=N)c(C(N)=S)cc2c(=O)n3ccccc3nc21,.,69*,-10,61*,3,-5,30,
COc1cc(-c2nc3ccccn3c2NCc2ccccc2)ccc1SC1CCCCC1,16,61*,29,67*,21,28,-12,
Cc1ccc(NC(=O)Nn2cnnc2)cc1Cl,-4,-14,9,4,.,-8,.,
CC(C)(C)c1ccc(/C=C(\c2nc3ccccc3[nH]2)S(=O)(=O)c2ccccc2)cc1,108*,56*,-2,93*,125*,11,100*,Full FLuc ctr=51*
CC(=O)c1c(C)[nH]c(C(=O)C(C)Sc2nnc(NC3CC3)s2)c1C (stereo not given),45,.,.,20,.,.,.,
O=S(=O)(O)c1cc2oc(-c3ccccc3)nc2c2ccccc12,-6,-11,6,18,-8,0,.,
CCOc1ccc(-c2nnc3ccc(SCC(=O)N4CCCCC4)nn23)cc1,-5,11,-3,10,-5,3,.,
Cn1c(CC(=O)Nc2ccc(Cl)c(Cl)c2)n[nH]c1=S,-1,-11,-7,6,7,0,.,
COc1ccc(N(Cc2cc3cc(OC)ccc3[nH]c2=O)S(=O)(=O)c2ccc(NC(C)=O)cc2)cc1,3,29,1,77*,33,12,71*,Full FLuc ctr=65*
O=C(CSC1=NS(=O)(=O)c2ccccc2N1)Nc1nccs1,-8,-9,-5,-12,-9,1,.,
Cn1nc(C(F)(F)F)c2cc(C(=O)Nc3ccc(C(F)(F)F)cc3)sc21,35,42,23,61*,72,26,12,
Cc1ccc(C(=O)NC(=S)NCc2ccco2)cc1,-1,8,-16,22,-8,-17,.,
Oc1ccc(Br)cc1-c1cc(-c2ccccc2Cl)[nH]n1,-1,-5,4,20,24,23,.,
O=C(Nc1ccon1)c1nc[nH]c1C(=O)N1CCN(c2ccccc2)CC1,-8,.,.,-7,-12,.,.,
Cc1onc(-c2ccccc2)c1C(=O)NNC(=O)c1ccccc1Br,-5,.,.,-35,-2,.,.,
Cc1ccc2c(c1)-c1c(ssc1=S)C(C)(C)N2C(=O)CSc1nncn1C,2,10,-5,5,9,2,.,
Cc1cc(NC(=O)c2ccccc2[N+](=O)[O-])ccc1Br,.,24,29,-44,-14,-7,.,
CCN(CC)Cc1c(O)ccc2c(=O)c(-c3ccc(Cl)cc3)coc12,-3,5,9,13,-10,-4,.,
CCc1ccc(C(=O)Cn2ncc(Cl)c(Cl)c2=O)cc1,-11,60*,21,96*,-6,-15,88*,Full FLuc ctr=51*
O=C(N/N=C/c1cc([N+](=O)[O-])ccc1O)c1cccc(NC(=O)c2cccc(Cl)c2)c1,81*,19,-7,51*,14,77*,50*,Full FLuc ctr=41*
Cn1c(CNc2nc3ccccc3n2CCN2CCCCC2)nc2ccccc21,3,19,?,12,-6,-3,.,
Cc1cc(C(=O)Nc2ccc(Cl)cc2)c(C)n1-c1ccccc1,.,12,1,89*,46,12,89*,Full FLuc ctr=31
CCOc1ccc(N2C(=O)S/C(=C\c3cc(OC)c(OC)c(OC)c3)C2=O)cc1,10,6,-12,53*,4,-2,14,

# Assay outcomes (PubChem)
